# Published values gathered from unrelated publications.
# Compare with care: the assays were run in different laboratories.
# Target: Serine/threonine-protein kinase pim-1 (PIM1, Homo sapiens, UniProt P11309)
SMILES,effect on,mode,method,tested at,endpoint,value
CCCCC(=O)Nc1ccc(-c2ccc3ncn(CCC)c(=O)c3c2)cn1,binding,,competition with immobilised ligand,0.5 µM,remaining binding,100%
N#Cc1ccc(NC(=O)Nc2ccccc2)cc1,cell-free assay,,competition with immobilised ligand,25 µM,remaining binding,87%
C[C@H]1CC[C@H](n2c3cnccc3c3cnc(Nc4ccc5c(n4)CCN(C(=O)CO)C5)nc32)CC1,cell-free assay,,,1 µM,remaining signal,59%
CC(C)S(=O)(=O)c1ccc2nccc(Nc3ccc4sc(C5CCCC5)nc4c3)c2c1,enzyme activity,inhibitor,,1 µM,activity vs control,101%
CC#CC(=O)N1CCC[C@H]1c1nc(-c2ccc(C(=O)Nc3ccccn3)cc2)c2c(N)nccn12,enzyme activity,inhibitor,,1 µM,inhibition,0%
CC(=O)ON=C1C=CC(=C(C#N)c2ccccc2)C=C1,enzyme activity,inhibitor,ADP detection,20 µM,activity vs control,102%
CN1CCN(C(=O)c2ccc(NC(=O)Nc3ccc(N(C)c4ccnc(Nc5ccc(CS(C)(=O)=O)cc5)n4)cc3)cc2)CC1,binding,,,1 µM,remaining binding,100%
C=CC(=O)N1CCC([C@@H]2CCNc3c(C(N)=O)c(-c4ccc(Oc5ccccc5)cc4)nn32)CC1,enzyme activity,inhibitor,,1 µM,inhibition,6%
COc1ccc2oc(-c3ccc4nc(N)oc4c3)c/c(=N\c3ccccc3NC(=O)CCN)c2c1,binding,,,1 µM,remaining binding,119%
C#Cc1cnc(Nc2ccnc(CO)c2)nc1Nc1ccccc1S(C)(=O)=NC#N (centres unmarked),cell-free assay,,,1 µM,remaining signal,87%
C1=C/COCc2cc(ccc2OCCN2CCCC2)Nc2nccc(n2)-c2cccc(c2)COC/1,binding,,,0.1 µM,remaining binding,100%
